In series [1] the test system is Plasmodium falciparum. The experiment in a line: Antimicrobial activity against chloroquine-sensitive Plasmodium falciparum 3D7 after 72 hrs. The format is functional, organism-based. The conditions noted are these: 3D7, 72 h.
Series [2] deals with Trypanosoma brucei brucei. The experiment in a line: Antimicrobial activity against Trypanosoma brucei brucei clone 427-221a after 48 hrs. Format: functional, organism-based. In short, it runs like this:
(§1)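 Bloodstream-form T. b. brucei in Baltz medium (~10^4/ml) and HL-60 cells in RPMI 1640 (~10^5/ml), both with 16.7% FBS, were exposed 48 h at 37°C in 5% CO2 to compound up to 10 µM in 1% final DMSO. Live cells were hemocytometer-counted, by motility (trypanosomes) or trypan blue exclusion (HL-60). EC50 was taken by regression versus DMSO cultures from three experiments. MIC was the lowest fully lethal concentration, judged microscopically.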

The subject of series [3] is Leishmania major. The series is described as follows: Antileishmanial activity against Leishmania major MHOM/IL/81/FE/BNI amastigotes after 48 hrs. The format is functional, organism-based. The gist of the method: (§2)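 Peritoneal macrophages from BALB/c mice (6-8 wk) adhered 2 h at 37°C, infected 24 h with stationary-phase L. major promastigotes at 10:1 parasite:macrophage, washed, then exposed 48 h to compound at 0.0001 to 10 µM. Intracellular amastigotes stained with acridine orange/ethidium bromide and counted by fluorescence microscopy; percent amastigotes cleared versus DMSO-treated cultures; three repeats.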

For another series, the system named is Leishmania donovani. The series is described as follows: Antileishmanial activity against Leishmania donovani MHOM/SD/00/1S-2D promastigotes assessed as parasite death at 10 uM after 72 hrs. Format: functional. The gist of the method:
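Promastigotes seeded at 1.5 x 10^5 cells/ml in medium 199 with 10% heat-inactivated FBS. Compound added at a final 10 µM, in triplicate, in sealed flasks at 27°C for up to 7 days. Aliquots taken daily and viability read by CellTiter-Glo luminescence. Result given as percent reduction in viability relative to DMSO-treated cultures. Controls were K11777 or amphotericin B at 10 µM.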

The test system of series [4] is Plasmodium falciparum. The series is described as follows: Antimicrobial activity against chloroquine-resistant Plasmodium falciparum W2 after 72 hrs. The format is functional, organism-based. The following applies: W2, 72 h.
Another series concerns Entamoeba histolytica. The series is described as follows: Antimicrobial activity against Entamoeba histolytica HM1 IMSS trophozoites after 48 hrs. Format: functional, organism-based. The following applies: 60 h, in the assay text read “60 hrs” for “48 hrs”. The gist of the method:
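Trophozoites were grown axenically in TYI-S-33 with 10% bovine adult serum and seeded at ~10^4 cells/well. Compound (range up to 10 µM) was added to 48-h log-phase cultures, then incubated 60 h at 37°C under anaerobic conditions. Viability was read by CellTiter-Glo luminescence. EC50 came from quadruplicate wells in two independent experiments.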

Series [5] relates to Schistosoma mansoni. The series is described as follows: Antimicrobial activity against Schistosoma mansoni assessed as worm vitality at 6 uM after 4 hrs. The format is functional, organism-based. The gist of the method: (§3)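 20-day-old worms were obtained by perfusion of BALB/c mice infected with 200 cercariae. About 20 worms/well were kept in Basch 169 with 10% bovine calf serum, preincubated 24 h at 37°C in 5% CO2, then exposed to 1, 3 or 6 µM. Vitality (feeding, flexing, gut peristalsis; death = nonmotile, shrunken, dark) was scored at 4 and 18 h in two experiments.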

A short description of series [6]: Selectivity index, ratio of EC50 for HL60 cells to EC50 for Trypanosoma brucei brucei clone 427-221a. The format is functional, HL-60. In short, it runs like this: as §1
Series [7] in a line: Cytotoxicity against BALB/c mouse peritoneal macrophages at 10 uM after 48 hrs hrs. The format is cell-based. The following applies: macrophage.
The test system of a further series is Trichomonas vaginalis. The series is described as follows: Antimicrobial activity against Trichomonas vaginalis G3 assessed as parasite death at 10 uM after 24 hrs. Format: functional. The gist of the method:
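G3 strain grown in Diamond's medium at 37°C. Assay culture set up as 0.5 ml dense culture diluted into 5.0 ml complete medium. Compound at a final 10 µM for 24 h at 37°C. Motile cells counted by hemocytometer. Result is percent dead parasites relative to DMSO-treated cultures, from five separate experiments. Controls were untreated, DMSO and metronidazole.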

Series [8] can be described thus: Selectivity index, ratio of MIC for HL60 cells to MIC for Trypanosoma brucei brucei clone 427-221a. Format: functional, HL-60. The gist of the method:
as §1

Series [9] is described as follows: (§4) Cytotoxicity against human HL60 cells. Format: cell-based, HL-60. The conditions noted are these: human, HL-60 cells; read-out: MIC. The gist of the method: as §1
The test system of another series is HL-60. Described as §4. The conditions noted are these: Homo sapiens, HL-60. The format is cell-based. The gist of the method:
as §1

In series [10] the test system is Schistosoma mansoni. The experiment in a line: Antimicrobial activity against Schistosoma mansoni assessed as worm vitality at 3 uM after 4 hrs. The format is functional, organism-based. In short, it runs like this:
as §3

For series [11], the system named is Leishmania major. The series is described as follows: Antileishmanial activity against Leishmania major MHOM/IL/81/FE/BNI amastigotes after 48 hrs at 1 uM. The format is functional, organism-based. In short, it runs like this:
as §2

Series [12] can be described thus: Cytotoxicity against BALB/c mouse peritoneal macrophages at 1 uM after 48 hrs hrs. Format: cell-based. The following applies: macrophage.

In brackets after ≈: the same amount, converted by molar mass. Activity calls are given as the source filed them. The rule behind the calls is not given here.

`COc1ccc2nc3cc(Cl)ccc3c(NCCCCNCCCCCNCCCNc3c4ccc(Cl)cc4nc4ccc(OC)cc34)c2c1`: the EC50 is 125 nM in the series with Plasmodium falciparum [1]; 1.9 nM in [2]; 600 nM in the series on Leishmania major [3]; 129 nM with Plasmodium falciparum [4]; 5000 nM in the series with Entamoeba histolytica; 270 nM in the series with HL-60. The same compound showed an MIC in [2] of 1 µM (≈ 0.714 µg/mL). Moreover, the Activity is reported as 98% in the series on Leishmania donovani, “Toxic” in series [7] and 66% in the series on Trichomonas vaginalis. In addition, the result in the series on Schistosoma mansoni [5] was Active. For the same compound, in series [6], the “Ratio EC50” value was determined as 140. In [8], the Ratio was found to be 10. The MCC in series [9] is 10 µM.
Consider `COc1ccc2nc3cc(Cl)ccc3c(NCCCN(C)CCCNc3c4ccc(Cl)cc4nc4ccc(OC)cc34)c2c1`, for which the outcome in the series with Schistosoma mansoni [10] and with Schistosoma mansoni [5] was Active. Further, the EC50 in the series on Plasmodium falciparum [1] amounted to 790 nM; in series [2] it was 0.9 nM; with Leishmania major [3], 6000 nM; in the series on Plasmodium falciparum [4], 1080 nM; in the series with Entamoeba histolytica it was 500 nM; in the series on HL-60 it was 1180 nM. For the same compound, the MIC in [2] amounted to 0.1 µM (≈ 0.0629 µg/mL). The Activity in the series on Leishmania donovani worked out at 99%; with Trichomonas vaginalis, 92%. In addition, the “Ratio EC50” value in series [6] is recorded as 1326. In addition, the Ratio in series [8] stood at 100. For the same compound, the MCC in series [9] came out at 10 µM.
In the case of `COc1ccc2nc3cc(Cl)ccc3c(NCCCCN(CCCNc3c4ccc(Cl)cc4nc4ccc(OC)cc34)C(=O)[C@H](C)N)c2c1`, the EC50 came to 310 nM in the series with Plasmodium falciparum [1]; 0.9 nM in [2]; 303 nM in the series with Plasmodium falciparum [4]; 5000 nM with Entamoeba histolytica; 225 nM with HL-60. This compound came in with an MIC in [2] of 1 µM (≈ 0.7 µg/mL). Also, the Activity in the series with Leishmania donovani is 93%; in series [12], “Toxic”; in [7], “Toxic”; with Trichomonas vaginalis, 80%. The result in the series with Leishmania major [11] was inactive. Besides, the “Ratio EC50” value in series [6] worked out at 242. In addition, the Ratio in series [8] came out at 10. Also, the MCC in series [9] is 10 µM.
Take `COc1ccc2nc3cc(Cl)ccc3c(NCCCCN(CCCNc3c4ccc(Cl)cc4nc4ccc(OC)cc34)C(=O)CNC(=O)[C@H](C)N)c2c1`: the EC50 with Plasmodium falciparum [1] is 716 nM; in series [2], 6.4 nM; in the series on Leishmania major [3], 700 nM; in the series on Plasmodium falciparum [4], 823 nM; in the series with Entamoeba histolytica, 5000 nM; with HL-60, 491 nM. For the same compound, it took 10 µM (≈ 7.57 µg/mL) to inhibit growth in [2] (MIC). In addition, the Activity in the series on Leishmania donovani was 16%; in series [7], “Toxic”; in the series on Trichomonas vaginalis, 0%. Moreover, in [6], the “Ratio EC50” value came to 77. The Ratio in [8] is greater than 1. Also, the MCC in series [9] was greater than 10 µM.
Regarding `COc1ccc2nc3cc(Cl)ccc3c(NCCOCCOCCNc3c4ccc(Cl)cc4nc4ccc(OC)cc34)c2c1`, the EC50 was 61 nM in the series on Plasmodium falciparum [1]; 5.8 nM in [2]; 74 nM in the series on Plasmodium falciparum [4]; 5000 nM with Entamoeba histolytica; 3040 nM with HL-60. Besides, in series [2], the MIC came out at 1 µM (≈ 0.632 µg/mL). Besides, the Activity in the series with Leishmania donovani is on record as 96%; in series [12], “Toxic”; in series [7] it was “Toxic”; in the series on Trichomonas vaginalis, 75%. For the same compound, the outcome in the series with Leishmania major [11] was inactive. The “Ratio EC50” value in series [6] was found to be 524. In addition, in series [8], the Ratio is 10. Besides, the MCC in series [9] came to 10 µM.
Consider `COc1ccc2nc3cc(Cl)ccc3c(NCCCNCCCNCCCNc3c4ccc(Cl)cc4nc4ccc(OC)cc34)c2c1`, for which the EC50 was 121 nM in the series with Plasmodium falciparum [1]; 1.4 nM in series [2]; 3000 nM in the series on Leishmania major [3]; 147 nM in the series on Plasmodium falciparum [4]; 5000 nM in the series on Entamoeba histolytica; 142 nM with HL-60. For the same compound, the MIC in series [2] came to 1 µM (≈ 0.672 µg/mL). The results for the Activity with Leishmania donovani and in the series on Trichomonas vaginalis were 73% and 0%, respectively. In addition, the result in the series with Schistosoma mansoni [5] was Active. The “Ratio EC50” value in [6] is on record as 98. Further, the Ratio in [8] amounted to 10. For the same compound, the MCC in series [9] turned out to be 10 µM.

Broadly, the EC50 is the concentration that produces a half-maximal response. The low end stands for an effect from little substance, the high end for a need for much substance. As usually defined, the MIC is the lowest concentration that inhibits growth of the organism.

(Values after ChEMBL document CHEMBL1143811, “Bis-acridines as lead antiparasitic agents: structure-activity analysis of a discrete compound library in vitro” (Antimicrob Agents Chemother, 2007).)
